Test: SAD study: safety and tolerability
Type: in vivo, human
Settings: for Abdominal pain TEAE, events / Abdominal pain TEAE, participants / Any event TEAE, events / Any event TEAE, participants / Diarrhea TEAE, events / Diarrhea TEAE, participants / Dysgeusia TEAE, events / Dysgeusia TEAE, participants / Gastrointestinal disorders TEAE, events / Gastrointestinal disorders TEAE, participants / Headache TEAE, events / Headache TEAE, participants / Hypoaesthesia oral TEAE, events / Hypoaesthesia oral TEAE, participants / Infections and infestations TEAE, events / Infections and infestations TEAE, participants / Insomnia TEAE, events / Insomnia TEAE, participants / Nasopharyngitis TEAE, events / Nasopharyngitis TEAE, participants / Nervous system disorders TEAE, events / Nervous system disorders TEAE, participants / Psychiatric disorders TEAE, events / Psychiatric disorders TEAE, participants / Rash TEAE, events / Rash TEAE, participants / Skin and subcutaneous tissue disorders TEAE, events / Skin and subcutaneous tissue disorders TEAE, participants / Tooth infection TEAE, events / Tooth infection TEAE, participants: N = 6
Method in brief: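 Healthy males aged 18–55 with BMI 18–30 kg/m² were followed through dosing and a 6–8-day follow-up. Checks: physical examination, clinical laboratory tests, vital signs and 12-lead ECG, with adverse events coded in MedDRA. Events of special interest: ALT ≥2×ULN, QTcF ≥500 ms, Grade ≥2 photosensitivity, symptomatic overdose. Treatment-emergent events were summarised descriptively by organ class, preferred term and dose level for all exposed participants.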

Compound: CN1C(=O)c2cccc(OC(F)F)c2[C@H]2C[C@@H]1c1nc3ccc(-c4cnc(C5(N)CCC5)nc4)cc3n12 [Balinatunfib]
- Grade ≥ 3 TEAE, treatment-emergent SAEs, TEAEs leading to discontinuation, AESIs (SAD): No participants
- Abdominal pain TEAE, events (SAD 5 mg): 0
- Abdominal pain TEAE, participants (SAD 5 mg): 0 n (%)
- Any event TEAE, events (SAD 5 mg): 0
- Any event TEAE, participants (SAD 5 mg): 0 n (%)
- Diarrhea TEAE, events (SAD 5 mg): 0
- Diarrhea TEAE, participants (SAD 5 mg): 0 n (%)
- Dysgeusia TEAE, events (SAD 5 mg): 0
- Dysgeusia TEAE, participants (SAD 5 mg): 0 n (%)
- Gastrointestinal disorders TEAE, events (SAD 5 mg): 0
- Gastrointestinal disorders TEAE, participants (SAD 5 mg): 0 n (%)
- Headache TEAE, events (SAD 5 mg): 0
- Headache TEAE, participants (SAD 5 mg): 0 n (%)
- Hypoaesthesia oral TEAE, events (SAD 5 mg): 0
- Hypoaesthesia oral TEAE, participants (SAD 5 mg): 0 n (%)
- Infections and infestations TEAE, events (SAD 5 mg): 0
- Infections and infestations TEAE, participants (SAD 5 mg): 0 n (%)
- Insomnia TEAE, events (SAD 5 mg): 0
- Insomnia TEAE, participants (SAD 5 mg): 0 n (%)
- Nasopharyngitis TEAE, events (SAD 5 mg): 0
- Nasopharyngitis TEAE, participants (SAD 5 mg): 0 n (%)
- Nervous system disorders TEAE, events (SAD 5 mg): 0
- Nervous system disorders TEAE, participants (SAD 5 mg): 0 n (%)
- Psychiatric disorders TEAE, events (SAD 5 mg): 0
- Psychiatric disorders TEAE, participants (SAD 5 mg): 0 n (%)
- Rash TEAE, events (SAD 5 mg): 0
- Rash TEAE, participants (SAD 5 mg): 0 n (%)
- Skin and subcutaneous tissue disorders TEAE, events (SAD 5 mg): 0
- Skin and subcutaneous tissue disorders TEAE, participants (SAD 5 mg): 0 n (%)
- Tooth infection TEAE, events (SAD 5 mg): 0
- Tooth infection TEAE, participants (SAD 5 mg): 0 n (%)
- Abdominal pain TEAE, events (SAD 20 mg): 0
- Abdominal pain TEAE, participants (SAD 20 mg): 0 n (%)
- Any event TEAE, events (SAD 20 mg): 0
- Any event TEAE, participants (SAD 20 mg): 0 n (%)
- Diarrhea TEAE, events (SAD 20 mg): 0
- Diarrhea TEAE, participants (SAD 20 mg): 0 n (%)
- Dysgeusia TEAE, events (SAD 20 mg): 0
- Dysgeusia TEAE, participants (SAD 20 mg): 0 n (%)
- Gastrointestinal disorders TEAE, events (SAD 20 mg): 0
- Gastrointestinal disorders TEAE, participants (SAD 20 mg): 0 n (%)
- Headache TEAE, events (SAD 20 mg): 0
- Headache TEAE, participants (SAD 20 mg): 0 n (%)
- Hypoaesthesia oral TEAE, events (SAD 20 mg): 0
- Hypoaesthesia oral TEAE, participants (SAD 20 mg): 0 n (%)
- Infections and infestations TEAE, events (SAD 20 mg): 0
- Infections and infestations TEAE, participants (SAD 20 mg): 0 n (%)
- Insomnia TEAE, events (SAD 20 mg): 0
- Insomnia TEAE, participants (SAD 20 mg): 0 n (%)
- Nasopharyngitis TEAE, events (SAD 20 mg): 0
- Nasopharyngitis TEAE, participants (SAD 20 mg): 0 n (%)
- Nervous system disorders TEAE, events (SAD 20 mg): 0
- Nervous system disorders TEAE, participants (SAD 20 mg): 0 n (%)
- Psychiatric disorders TEAE, events (SAD 20 mg): 0
- Psychiatric disorders TEAE, participants (SAD 20 mg): 0 n (%)
- Rash TEAE, events (SAD 20 mg): 0
- Rash TEAE, participants (SAD 20 mg): 0 n (%)
- Skin and subcutaneous tissue disorders TEAE, events (SAD 20 mg): 0
- Skin and subcutaneous tissue disorders TEAE, participants (SAD 20 mg): 0 n (%)
- Tooth infection TEAE, events (SAD 20 mg): 0
- Tooth infection TEAE, participants (SAD 20 mg): 0 n (%)
- Abdominal pain TEAE, events (SAD 60 mg): 0
- Abdominal pain TEAE, participants (SAD 60 mg): 0 n (%)
- Any event TEAE, events (SAD 60 mg): 1
- Any event TEAE, participants (SAD 60 mg): 1 (16.7) n (%)
- Diarrhea TEAE, events (SAD 60 mg): 0
- Diarrhea TEAE, participants (SAD 60 mg): 0 n (%)
- Dysgeusia TEAE, events (SAD 60 mg): 0
- Dysgeusia TEAE, participants (SAD 60 mg): 0 n (%)
- Gastrointestinal disorders TEAE, events (SAD 60 mg): 0
- Gastrointestinal disorders TEAE, participants (SAD 60 mg): 0 n (%)
- Headache TEAE, events (SAD 60 mg): 0
- Headache TEAE, participants (SAD 60 mg): 0 n (%)
- Hypoaesthesia oral TEAE, events (SAD 60 mg): 0
- Hypoaesthesia oral TEAE, participants (SAD 60 mg): 0 n (%)
- Infections and infestations TEAE, events (SAD 60 mg): 1
- Infections and infestations TEAE, participants (SAD 60 mg): 1 (16.7) n (%)
- Insomnia TEAE, events (SAD 60 mg): 0
- Insomnia TEAE, participants (SAD 60 mg): 0 n (%)
- Nasopharyngitis TEAE, events (SAD 60 mg): 0
- Nasopharyngitis TEAE, participants (SAD 60 mg): 0 n (%)
- Nervous system disorders TEAE, events (SAD 60 mg): 0
- Nervous system disorders TEAE, participants (SAD 60 mg): 0 n (%)
- Psychiatric disorders TEAE, events (SAD 60 mg): 0
- Psychiatric disorders TEAE, participants (SAD 60 mg): 0 n (%)
- Rash TEAE, events (SAD 60 mg): 0
- Rash TEAE, participants (SAD 60 mg): 0 n (%)
- Skin and subcutaneous tissue disorders TEAE, events (SAD 60 mg): 0
- Skin and subcutaneous tissue disorders TEAE, participants (SAD 60 mg): 0 n (%)
- Tooth infection TEAE, events (SAD 60 mg): 1
- Tooth infection TEAE, participants (SAD 60 mg): 1 (16.7) n (%)
- Abdominal pain TEAE, events (SAD 180 mg): 0
- Abdominal pain TEAE, participants (SAD 180 mg): 0 n (%)
- Any event TEAE, events (SAD 180 mg): 0
- Any event TEAE, participants (SAD 180 mg): 0 n (%)
- Diarrhea TEAE, events (SAD 180 mg): 0
- Diarrhea TEAE, participants (SAD 180 mg): 0 n (%)
- Dysgeusia TEAE, events (SAD 180 mg): 0
- Dysgeusia TEAE, participants (SAD 180 mg): 0 n (%)
- Gastrointestinal disorders TEAE, events (SAD 180 mg): 0
- Gastrointestinal disorders TEAE, participants (SAD 180 mg): 0 n (%)
- Headache TEAE, events (SAD 180 mg): 0
- Headache TEAE, participants (SAD 180 mg): 0 n (%)
- Hypoaesthesia oral TEAE, events (SAD 180 mg): 0
- Hypoaesthesia oral TEAE, participants (SAD 180 mg): 0 n (%)
- Infections and infestations TEAE, events (SAD 180 mg): 0
- Infections and infestations TEAE, participants (SAD 180 mg): 0 n (%)
- Insomnia TEAE, events (SAD 180 mg): 0
- Insomnia TEAE, participants (SAD 180 mg): 0 n (%)
- Nasopharyngitis TEAE, events (SAD 180 mg): 0
- Nasopharyngitis TEAE, participants (SAD 180 mg): 0 n (%)
- Nervous system disorders TEAE, events (SAD 180 mg): 0
- Nervous system disorders TEAE, participants (SAD 180 mg): 0 n (%)
- Psychiatric disorders TEAE, events (SAD 180 mg): 0
- Psychiatric disorders TEAE, participants (SAD 180 mg): 0 n (%)
- Rash TEAE, events (SAD 180 mg): 0
- Rash TEAE, participants (SAD 180 mg): 0 n (%)
- Skin and subcutaneous tissue disorders TEAE, events (SAD 180 mg): 0
- Skin and subcutaneous tissue disorders TEAE, participants (SAD 180 mg): 0 n (%)
- Tooth infection TEAE, events (SAD 180 mg): 0
- Tooth infection TEAE, participants (SAD 180 mg): 0 n (%)
- Abdominal pain TEAE, events (SAD 400 mg): 1
- Abdominal pain TEAE, participants (SAD 400 mg): 1 (16.7) n (%)
- Any event TEAE, events (SAD 400 mg): 4
- Any event TEAE, participants (SAD 400 mg): 2 (33.3) n (%)
- Diarrhea TEAE, events (SAD 400 mg): 0
- Diarrhea TEAE, participants (SAD 400 mg): 0 n (%)
- Dysgeusia TEAE, events (SAD 400 mg): 2
- Dysgeusia TEAE, participants (SAD 400 mg): 2 (33.3) n (%)
- Gastrointestinal disorders TEAE, events (SAD 400 mg): 1
- Gastrointestinal disorders TEAE, participants (SAD 400 mg): 1 (16.7) n (%)
- Headache TEAE, events (SAD 400 mg): 1
- Headache TEAE, participants (SAD 400 mg): 1 (16.7) n (%)
- Hypoaesthesia oral TEAE, events (SAD 400 mg): 0
- Hypoaesthesia oral TEAE, participants (SAD 400 mg): 0 n (%)
- Infections and infestations TEAE, events (SAD 400 mg): 0
- Infections and infestations TEAE, participants (SAD 400 mg): 0 n (%)
- Insomnia TEAE, events (SAD 400 mg): 0
- Insomnia TEAE, participants (SAD 400 mg): 0 n (%)
- Nasopharyngitis TEAE, events (SAD 400 mg): 0
- Nasopharyngitis TEAE, participants (SAD 400 mg): 0 n (%)
- Nervous system disorders TEAE, events (SAD 400 mg): 3
- Nervous system disorders TEAE, participants (SAD 400 mg): 2 (33.3) n (%)
- Psychiatric disorders TEAE, events (SAD 400 mg): 0
- Psychiatric disorders TEAE, participants (SAD 400 mg): 0 n (%)
- Rash TEAE, events (SAD 400 mg): 0
- Rash TEAE, participants (SAD 400 mg): 0 n (%)
- Skin and subcutaneous tissue disorders TEAE, events (SAD 400 mg): 0
- Skin and subcutaneous tissue disorders TEAE, participants (SAD 400 mg): 0 n (%)
- Tooth infection TEAE, events (SAD 400 mg): 0
- Tooth infection TEAE, participants (SAD 400 mg): 0 n (%)
- Abdominal pain TEAE, events (SAD 600 mg): 0
- Abdominal pain TEAE, participants (SAD 600 mg): 0 n (%)
- Any event TEAE, events (SAD 600 mg): 3
- Any event TEAE, participants (SAD 600 mg): 2 (33.3) n (%)
- Diarrhea TEAE, events (SAD 600 mg): 0
- Diarrhea TEAE, participants (SAD 600 mg): 0 n (%)
- Dysgeusia TEAE, events (SAD 600 mg): 0
- Dysgeusia TEAE, participants (SAD 600 mg): 0 n (%)
- Gastrointestinal disorders TEAE, events (SAD 600 mg): 1
- Gastrointestinal disorders TEAE, participants (SAD 600 mg): 1 (16.7) n (%)
- Headache TEAE, events (SAD 600 mg): 0
- Headache TEAE, participants (SAD 600 mg): 0 n (%)
- Hypoaesthesia oral TEAE, events (SAD 600 mg): 1
- Hypoaesthesia oral TEAE, participants (SAD 600 mg): 1 (16.7) n (%)
- Infections and infestations TEAE, events (SAD 600 mg): 1
- Infections and infestations TEAE, participants (SAD 600 mg): 1 (16.7) n (%)
- Insomnia TEAE, events (SAD 600 mg): 1
- Insomnia TEAE, participants (SAD 600 mg): 1 (16.7) n (%)
- Nasopharyngitis TEAE, events (SAD 600 mg): 1
- Nasopharyngitis TEAE, participants (SAD 600 mg): 1 (16.7) n (%)
- Nervous system disorders TEAE, events (SAD 600 mg): 0
- Nervous system disorders TEAE, participants (SAD 600 mg): 0 n (%)
- Psychiatric disorders TEAE, events (SAD 600 mg): 1
- Psychiatric disorders TEAE, participants (SAD 600 mg): 1 (16.7) n (%)
- Rash TEAE, events (SAD 600 mg): 0
- Rash TEAE, participants (SAD 600 mg): 0 n (%)
- Skin and subcutaneous tissue disorders TEAE, events (SAD 600 mg): 0
- Skin and subcutaneous tissue disorders TEAE, participants (SAD 600 mg): 0 n (%)
- Tooth infection TEAE, events (SAD 600 mg): 0
- Tooth infection TEAE, participants (SAD 600 mg): 0 n (%)
- participants with at least one TEAE (SAD, all balinatunfib groups (five of 36)): 13.9%
- tolerability (all single oral doses (5–600 mg)): well tolerated

— article PMC12166256 (Clinical Pharmacology and Therapeutics, 2025)
